Reference: ChEMBL document CHEMBL3045714, “Insect antifeedants from tropical plants: structures of dumnin and dumsenin” (2004)

Columns and labels:
Type in all cases: functional
Pectinophora gossypiella [1] = experiment: Antifeedant activity against second-instar larvae of Pectinophora gossypiella (pink bollworm) assessed as concentration required for 50 % protection of host plant substrate after 48 hr by leaf disk assay
Summary of the method: (§1)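 Leaf disks (1 cm²) punched from glandless cotton cultivar, randomized, 12 per Petri dish on moistened filter paper; alternate disks treated on upper surface with 25 μL acetone or 0–100 μg sample in 25 μL acetone. Three larvae per dish, 22 °C, dark, 48 h; percent disk area eaten vs control scored visually. PC50/PC95 = ca. 50/95% protection; triplicate on separate occasions, mean.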

Pectinophora gossypiella [2] = experiment: Antifeedant activity against second-instar larvae of Pectinophora gossypiella (pink bollworm) assessed as concentration required for 95 % protection of host plant substrate after 48 hr by leaf disk assay; summary of the method: as §1
Spodoptera frugiperda [3] = experiment: Antifeedant activity against second-instar larvae of Spodoptera frugiperda (fall armyworm) assessed as concentration required for 95 % protection of host plant substrate after 48 hr by leaf disk assay; summary of the method: as §1
Spodoptera frugiperda [4] = experiment: Antifeedant activity against second-instar larvae of Spodoptera frugiperda (fall armyworm) assessed as concentration required for 50 % protection of host plant substrate after 48 hr by leaf disk assay; summary of the method: as §1

SMILES | PC50 (Pectinophora gossypiella [1]) | PC95 (Pectinophora gossypiella [2]) | PC95 (Spodoptera frugiperda [3]) | PC50 (Spodoptera frugiperda [4])
CC(=O)O[C@H]1[C@H](OC(C)=O)[C@]2(C)[C@@H](c3ccoc3)C[C@@H]3O[C@@]32[C@@]2(C)[C@H](OC(=O)Cc3ccccc3)C[C@H]3C(C)(C)O[C@]4(O)C(=O)CC[C@]34[C@@H]12 [DUMNIN] | 1 µg/mL | 16 µg/mL | – | –
CC(=O)O[C@H]1[C@H](OC(C)=O)[C@@]2(C)C(=CC[C@@H]2c2ccoc2)[C@@]2(C)C(=O)C[C@H]3C(C)(C)O[C@]4(O)C(=O)CC[C@]34[C@@H]12 [DUMSENIN] | 2 µg/mL | 8 µg/mL | 4 µg/mL | 1 µg/mL
CC(=O)O[C@H]1[C@H](OC(C)=O)[C@]2(C)[C@@H](c3ccoc3)C[C@@H]3O[C@@]32[C@@]2(C)[C@H](OC(=O)CC(C)C)C[C@H]3C(C)(C)O[C@]4(O)C(=O)CC[C@]34[C@@H]12 [DUMSIN] | 1 µg/mL | 8 µg/mL | – | –
CC(=O)O[C@@H]1[C@@H]2[C@@]34CC(=O)C[C@@H]3OC(C)(C)[C@@H]4CC(=O)[C@@]2(C)[C@@]23O[C@@H]2C[C@H](c2ccoc2)[C@]3(C)[C@H]1OC(C)=O [ZUMSIN] | 1 µg/mL | 8 µg/mL | 16 µg/mL | 2 µg/mL
